Measurements: ChEMBL document CHEMBL1151960, “(Nitrooxyacyloxy)methyl esters of aspirin as novel nitric oxide releasing aspirins” (J Med Chem, 2009)

Legend:
[1] = Chemical stability in acidic medium at pH 1 assessed as unchanged drug level at 0.5 mM after 3 hrs by RP-HPLC analysis; type: physicochemical; settings: read-out: Stability
Procedure, shortened: (§1)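 A 0.5 mM acetonitrile solution (2 mL) is diluted to 10 mL with HCl (pH 1.0) or 50 mM phosphate buffer (pH 7.4) and held at 37 ± 0.5 °C. Aliquots are taken over time for RP-HPLC (C18 column, acetonitrile/water gradient with 0.1% TFA). Performed in triplicate.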

[2] = Chemical stability in phosphate buffer at pH 7.4 assessed as unchanged drug level at 0.5 mM after 3 hrs by RP-HPLC analysis; type: physicochemical; settings: read-out: Stability; procedure, shortened: as §1
[3] = Metabolic stability in human serum assessed as half life at 250 uM by RP-HPLC analysis; type: ADME, cell-free
[4] = test system: Serum; assay: Metabolic stability in human serum assessed as maximal amount of aspirin released at 250 uM by RP-HPLC analysis; type: ADME, cell-free
[5] = test system: Platelet; assay: (§2) Antiaggregatory activity in human platelet rich plasma assessed as inhibition of collagen-induced platelet aggregation preincubated 10 mins before collagen challenge; type: functional
Procedure, shortened: (§3)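 Platelet-rich plasma from citrated blood spun at 210g for 20 min. Compound in 0.5% DMSO vehicle preincubated 10 min, then submaximal collagen (0.8–1.5 μg/mL). Light-transmission aggregometry with stirring at 1000 rpm, 37 °C, recorded for 10 min. Read-out is % inhibition versus vehicle control; IC50 by nonlinear regression, else % inhibition at 300 μM top concentration. At least five experiments.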

[6] = Antiaggregatory activity in human platelet rich plasma assessed as inhibition of collagen-induced platelet aggregation at 300 uM preincubated 10 mins before collagen challenge; type: functional; procedure, shortened: as §3
[7] = test system: Aorta; assay: Vasodilatory activity in Wistar rat endothelium-denuded thoracic aortic ring assessed as inhibition of phenylephrine-induced contraction […]; type: functional, tissue-based
Procedure, shortened: (§4)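 Endothelium-denuded rat aorta strips are precontracted with phenylephrine. At the plateau, cumulative concentrations of test agent in DMSO are added. Relaxation is recorded isometrically and reported as EC50 ± SEM (μM). In a separate series, 1 μM ODQ is added 5 min before contraction, giving at least 30 min of preincubation before the vasodilator. At least five experiments.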

[8] = test system: Aorta; assay: Vasodilatory activity in Wistar rat endothelium-denuded thoracic aortic ring assessed as inhibition of phenylephrine-induced contraction at 30 uM preincubated for 30 mins before phenylephrine addition in presence of 1 uM 1H-[1,2,4]oxadiazolo[4,3-a]quinoxalin-1-one; type: functional; design: scale not given: the % may be the effect or the level left
[9] = test system: Aorta; assay: Vasodilatory activity in Wistar rat endothelium-denuded thoracic aortic ring assessed as inhibition of phenylephrine-induced contraction at 100 uM preincubated for 30 mins before phenylephrine addition in presence of 1 uM 1H-[1,2,4]oxadiazolo[4,3-a]quinoxalin-1-one; type: functional; design: scale not given: the % may be the effect or the level left
[10] = as §2; type: functional; procedure, shortened: as §3
[11] = test system: Aorta; assay: Vasodilatory activity in Wistar rat endothelium-denuded thoracic aortic ring assessed as inhibition of phenylephrine-induced contraction preincubated for […] in presence of 1 uM 1H-[1,2,4]oxadiazolo[4,3-a]quinoxalin-1-one; type: functional, tissue-based; procedure, shortened: as §4

Row | SMILES | remaining at 3 h, 500 µM [1] [%] | remaining at 3 h, 500 µM [2] [%] | half-life at 250 µM [3] [min] | Activity [4] [%] | Activity [5] | inhibition at 300 µM [6] [%] | Activity [7] | EC50 [7] [µM] | Activity [8] [%] | Activity [9] [%] | IC50 [10] [µM] | EC50 [11] [µM]
1 | CC(=O)Oc1ccccc1C(=O)OCOC(=O)CCCCCCO[N+](=O)[O-] | 99 | 100 | < 1 | 17.6 | Dose-dependent effect | 29 | Dose-dependent effect | 1.6 | <50 | – | – | –
2 | O=C(O)c1cccc(OCCCO[N+](=O)[O-])c1 | – | – | – | – | – | – | Dose-dependent effect | 3.8 | – | <50 | – | –
3 | CC(=O)Oc1ccccc1C(=O)OCOC(=O)c1ccc(CC(CO[N+](=O)[O-])O[N+](=O)[O-])cc1 (stereo not drawn) | 99 | 99 | 3.4 | 34.2 | Dose-dependent effect | – | Dose-dependent effect | 0.052 | <50 | – | 97 | –
4 | CC(=O)Oc1ccccc1C(=O)OCOC(=O)c1cccc(CO[N+](=O)[O-])n1 | 84 | 60 | < 1 | 58 | Dose-dependent effect | – | Dose-dependent effect | 0.82 | <50 | – | 20 | –
5 | CC(=O)Oc1ccccc1C(=O)OCOC(=O)CCCC(CO[N+](=O)[O-])O[N+](=O)[O-] (stereo not drawn) | 99 | 99 | < 1 | 10.6 | Dose-dependent effect | 8.6 | Dose-dependent effect | 0.39 | <50 | – | – | –
6 | CC(=O)Oc1ccccc1C(=O)OC(C)OC(=O)c1ccc(SCCCO[N+](=O)[O-])cc1 (stereo not drawn) | 98 | 99 | 4.4 | 29.4 | Dose-dependent effect | 27 | Dose-dependent effect | 0.14 | <50 | – | – | –
7 | O=C(O)c1ccc(SCCCO[N+](=O)[O-])cc1 | – | – | – | – | – | – | Dose-dependent effect | 0.27 | – | – | – | 53
8 | CC(=O)Oc1ccccc1C(=O)OCOC(=O)c1ccc(SCCCO[N+](=O)[O-])cc1 | 99 | 99 | 2.4 | 61.7 | Dose-dependent effect | – | Dose-dependent effect | 0.15 | <50 | – | 45 | –
9 | O=C(O)c1ccc(CCCO[N+](=O)[O-])cc1 | – | – | – | – | – | – | Dose-dependent effect | 0.51 | – | <50 | – | –
10 | O=C(O)c1ccc([S+]([O-])CCCO[N+](=O)[O-])cc1 (stereo not drawn) | – | – | – | – | – | – | Dose-dependent effect | 6 | – | <50 | – | –
11 | O=C(O)CCCCCO[N+](=O)[O-] | – | – | – | – | – | – | Dose-dependent effect | 8.3 | – | <50 | – | –
12 | CC(=O)Oc1ccccc1C(=O)OCOC(=O)c1ccc(S(=O)(=O)CCCO[N+](=O)[O-])cc1 | 98 | 70 | < 1 | 59.2 | Dose-dependent effect | – | Dose-dependent effect | 0.36 | <50 | – | 38 | –
13 | O=C(O)c1ccccc1OCCCO[N+](=O)[O-] | – | – | – | – | – | – | Dose-dependent effect | 20 | – | <50 | – | –
14 | O=C(O)c1ccc(CC(CO[N+](=O)[O-])O[N+](=O)[O-])cc1 (stereo not drawn) | – | – | – | – | – | – | Dose-dependent effect | 0.33 | – | <50 | – | –
15 | CC(=O)Oc1ccccc1C(=O)OCOC(=O)CCCCCO[N+](=O)[O-] | 99 | 99 | < 1 | 10.1 | Dose-dependent effect | 17 | Dose-dependent effect | 1.2 | <50 | – | – | –
16 | O=C(O)c1ccc(S(=O)(=O)CCCO[N+](=O)[O-])cc1 | – | – | – | – | – | – | Dose-dependent effect | 20 | – | <50 | – | –
17 | CC(=O)Oc1ccccc1C(=O)OCOC(=O)c1ccc(CCCO[N+](=O)[O-])cc1 | 98 | 100 | 1.9 | 65.2 | Dose-dependent effect | – | Dose-dependent effect | 0.075 | <50 | – | 41 | –
18 | O=C(O)c1ccc(OCCCO[N+](=O)[O-])cc1 | – | – | – | – | – | – | Dose-dependent effect | 0.62 | – | – | – | 66
19 | O=C(O)c1ccc(SCC(CO[N+](=O)[O-])O[N+](=O)[O-])cc1 (stereo not drawn) | – | – | – | – | – | – | Dose-dependent effect | 0.27 | – | – | – | 56
20 | CC(=O)Oc1ccccc1C(=O)OCOC(=O)c1ccc(OCCCO[N+](=O)[O-])cc1 | 99 | 99 | 3.4 | 39.8 | Dose-dependent effect | – | Dose-dependent effect | 0.017 | <50 | – | 138 | –
21 | CC(=O)Oc1ccccc1C(=O)OCOC(=O)c1ccc(SCC(CO[N+](=O)[O-])O[N+](=O)[O-])cc1 (stereo not drawn) | 98 | 98 | 4.6 | 43 | Dose-dependent effect | – | Dose-dependent effect | 0.1 | <50 | – | 129 | –
22 | CC(=O)Oc1ccccc1C(=O)OCOC(=O)c1ccccc1OCCCO[N+](=O)[O-] | 99 | 98 | < 1 | 5 | Dose-dependent effect | – | Dose-dependent effect | 4 | <50 | – | 163 | –
23 | CC(=O)Oc1ccccc1C(=O)OCOC(=O)CCCCC(CO[N+](=O)[O-])O[N+](=O)[O-] (stereo not drawn) | 99 | 99 | < 1 | 9.8 | Dose-dependent effect | 36 | Dose-dependent effect | 0.52 | <50 | – | – | –
24 | CC(=O)Oc1ccccc1C(=O)OCOC(=O)c1ccc(OCC(CO[N+](=O)[O-])O[N+](=O)[O-])cc1 (stereo not drawn) | 99 | 99 | 5.4 | 22.4 | Dose-dependent effect | – | Dose-dependent effect | 0.041 | <50 | – | 140 | –
25 | O=C(O)c1cccc(CO[N+](=O)[O-])n1 | – | – | – | – | – | – | Dose-dependent effect | 12 | – | <50 | – | –
26 | O=C(O)CCCCCCO[N+](=O)[O-] | – | – | – | – | – | – | Dose-dependent effect | 20 | – | <50 | – | –
27 | CC(=O)Oc1ccccc1C(=O)OCOC(=O)c1cccc(OCCCO[N+](=O)[O-])c1 | 99 | 98 | 1.4 | 48.3 | Dose-dependent effect | – | Dose-dependent effect | 0.14 | <50 | – | 100 | –
28 | O=C(O)c1ccc(OCC(CO[N+](=O)[O-])O[N+](=O)[O-])cc1 (stereo not drawn) | – | – | – | – | – | – | Dose-dependent effect | 0.28 | – | – | – | 67
29 | CC(=O)Oc1ccccc1C(=O)O [ASPIRIN] | 90 | 90 | 63 | – | Dose-dependent effect | – | – | – | – | – | 54 | –
30 | CC(=O)Oc1ccccc1C(=O)OCOC(=O)c1ccc([S+]([O-])CCCO[N+](=O)[O-])cc1 (stereo not drawn) | 98 | 90 | < 1 | 70.7 | Dose-dependent effect | – | Dose-dependent effect | 0.47 | <50 | – | 72 | –
